From ChEMBL document CHEMBL1153473 (Bioorg Med Chem Lett, 2009) come the findings set out here.

For series [1], the target named is T1, Steroid 17-alpha-hydroxylase/17,20 lyase (Rattus norvegicus, UniProt P11715).
T1 sequence (P11715 whole entry): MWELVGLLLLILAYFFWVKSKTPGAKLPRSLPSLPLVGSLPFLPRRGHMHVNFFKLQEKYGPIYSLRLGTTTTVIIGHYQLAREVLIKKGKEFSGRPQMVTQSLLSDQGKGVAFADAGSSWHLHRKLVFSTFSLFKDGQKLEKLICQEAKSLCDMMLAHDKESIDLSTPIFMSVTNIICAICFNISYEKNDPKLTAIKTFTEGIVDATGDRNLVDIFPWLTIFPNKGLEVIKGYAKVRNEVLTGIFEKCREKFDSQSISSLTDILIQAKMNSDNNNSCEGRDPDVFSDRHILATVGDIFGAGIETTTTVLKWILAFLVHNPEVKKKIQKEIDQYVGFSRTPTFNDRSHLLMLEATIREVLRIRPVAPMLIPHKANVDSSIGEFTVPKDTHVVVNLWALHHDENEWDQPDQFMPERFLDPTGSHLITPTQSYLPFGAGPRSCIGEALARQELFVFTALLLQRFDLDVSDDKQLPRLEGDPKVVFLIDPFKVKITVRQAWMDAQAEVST
The experiment in a line: Inhibition of 17,20-lyase activity of rat testicular microsomal P450-17alpha. The essentials:
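Lyase reaction: rat testicular microsomes (final 0.23 mg/mL), 50 mM sodium phosphate pH 7.4, NADPH-generating system, 1 µM radiolabelled 17α-hydroxyprogesterone substrate; inhibitor added in ethanol; 37 °C prewarm 5 min, then 30 min incubation. Ether-extracted, TLC in DCM/ethyl acetate 4:1, 3H counted per spot; no-inhibitor controls. IC50 from ≥5 concentrations, each in triplicate.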

For series [2], the target named is T1, Steroid 17-alpha-hydroxylase/17,20 lyase. Description: Inhibition of 17-alpha-hydroxylase activity of rat testicular microsomal P450-17alpha. The essentials:
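Rat testicular microsomes (final 0.16 mg/mL) in 50 mM sodium phosphate pH 7.4 with NADPH-generating system and 1.5 µM radiolabelled progesterone; inhibitor in ethanol; 5 min prewarm at 37 °C, 15 min reaction. Ether extraction, TLC (DCM/ethyl acetate 7:3), spots scintillation-counted for 3H; no-inhibitor controls. IC50 from ≥5 concentrations in triplicate, linear regression of inhibition versus log[I].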

Series [3] shares this target. The experiment in a line: Selectivity index, ratio of IC50 for 17-alpha-hydroxylase activity of rat testicular microsomal P450-17alpha to IC50 for 17,20-lyase activity of rat testicular microsomal P450-17alpha.
In the next series the target is T2, Aromatase (Homo sapiens, UniProt P11511).
T2 sequence (P11511 whole entry): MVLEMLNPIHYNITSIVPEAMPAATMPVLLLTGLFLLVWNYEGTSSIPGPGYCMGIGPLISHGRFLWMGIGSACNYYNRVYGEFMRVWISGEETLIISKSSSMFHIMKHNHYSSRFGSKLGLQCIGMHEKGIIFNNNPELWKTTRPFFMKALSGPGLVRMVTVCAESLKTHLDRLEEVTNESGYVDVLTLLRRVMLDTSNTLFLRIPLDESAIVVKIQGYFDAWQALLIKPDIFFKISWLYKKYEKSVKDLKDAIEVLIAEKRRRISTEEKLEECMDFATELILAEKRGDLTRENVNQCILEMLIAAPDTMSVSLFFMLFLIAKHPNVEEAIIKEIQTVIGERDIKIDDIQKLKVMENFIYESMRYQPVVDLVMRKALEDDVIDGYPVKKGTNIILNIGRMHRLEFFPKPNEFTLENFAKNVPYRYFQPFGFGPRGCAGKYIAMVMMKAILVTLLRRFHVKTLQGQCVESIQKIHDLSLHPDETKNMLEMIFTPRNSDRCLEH
Description: Inhibition of aromatase.

In general, IC50 refers to the concentration that gives 50% inhibition. A lower IC50 goes with greater potency in that assay. Take `O=S(=O)(Oc1ccc(Cn2ccnc2)cc1)c1ccc(Br)cc1`: the IC50 in series [1] was found to be 70.4 nM; in series [2], 4840 nM. For the same compound, the “Ratio IC50” value in series [3] came out at 34.6.
Regarding `Cc1ccc(Cn2ccnc2)cc1`, at Aromatase, the IC50 worked out at 24500 nM.
On the same count and under the same terms, to `Fc1ccc(Cn2ccnc2)cc1` belongs 880 nM.
`Ic1ccc(Cn2ccnc2)cc1`: the “Ratio IC50” value in series [3] came to 6.4.
The compound `Clc1ccc(Cn2ccnc2)cc1` displayed an IC50 against Aromatase of 70 nM.
Regarding `Cc1ccc(S(=O)(=O)Oc2ccc(Cn3ccnc3)cc2)cc1`, the results for the IC50 in series [1] and in series [2] were 230 nM and 25200 nM, respectively. The “Ratio IC50” value in series [3] came out at 109.4.
Take `O=[N+]([O-])c1ccc(S(=O)(=O)Oc2ccc(Cn3ccnc3)cc2)cc1`: the results for the IC50 in series [1] and in series [2] were 85 nM and 6880 nM, respectively. In addition, in series [3], the “Ratio IC50” value came out at 80.9.
Consider `O=S(=O)(Oc1ccc(Cn2ccnc2)cc1)c1ccc(Cl)cc1`, for which the IC50 turned out to be 98.7 nM in series [1] and 6850 nM in series [2]. The “Ratio IC50” value in series [3] worked out at 69.9.
On the same counts, the results for `COc1ccc(S(=O)(=O)Oc2ccc(Cn3ccnc3)cc2)cc1` are 101 nM, 6000 nM and 60.
Regarding `O=S(=O)(Oc1ccc(Cn2ccnc2)cc1)c1ccc(I)cc1`, the IC50 in series [1] worked out at 65.1 nM; in series [2], 10000 nM. In series [3], the “Ratio IC50” value came to 100.1.
On the same counts, the results for `O=S(=O)(Oc1ccc(Cn2ccnc2)cc1)c1ccc(C(F)(F)F)cc1` are 291 nM, 64900 nM and 223.8.
With `O=S(=O)(Oc1ccc(Cn2ccnc2)cc1)c1ccc(F)cc1`, the IC50 in series [1] amounted to 210 nM; in series [2] it was 15900 nM. Also, the “Ratio IC50” value in series [3] was 75.9.
For the compound `CC(=O)N1CCN(c2ccc(OCC3COC(Cn4ccnc4)(c4ccc(Cl)cc4Cl)O3)cc2)CC1` (stereo not given) [KETOCONAZOLE], the “Ratio IC50” value in series [3] was 2.3.
The compound `N#CC(C#N)=Cc1ccc(O)c(O)c1` [TYRPHOSTIN 23] returned an IC50 against Aromatase of 70600 nM.
